Results from different studies.
Protocols differ between the studies behind these lines.
Target: Acetylcholinesterase (ACHE, Homo sapiens, UniProt P22303)

Structure (SMILES) | read-out | mode | technique | tested at | quantity | value
COc1ccc2c(c1)[nH]c1c(C)nccc12 | enzyme activity | inhibitor | Ellman | 1 µM | inhibition | 33.8%
O=C(O)c1ccccc1O | enzyme activity | inhibitor | Ellman | 20 µM | inhibition | 1.3%
CCN1C(=O)C=CC1=O | enzyme activity | inhibitor | – | 30 µM | inhibition | ~20%
O=C(Nc1cccnn1)N1CCN([C@@H]2CCOc3cc(C(F)(F)F)ccc32)CC1 | enzyme activity | inhibitor | – | 20 µM | inhibition | -3%
CN(CCN1CCC(OC(=O)Nc2ccccc2-c2ccccc2)CC1)C(=O)c1ccc(CN2CCC(C(N)=O)CC2)cc1 | enzyme activity | inhibitor | – | 1 µM | inhibition | 9%
C[C@H](C(=O)N[C@H]1COc2ccccc2[C@@H]1S(C)(=O)=O)c1ccc(F)cc1 | enzyme activity | inhibitor | – | 10 µM | inhibition | 1%
COc1ccc(S(=O)(=O)N2CCCCC2)cc1C | ligand displacement | – | radioligand | 10 µM | inhibition | < 30%
Cc1ncc(C)n2nc(/C=C/c3nc(N4CCCC4)cc(N4CCOCC4)n3)nc12 | enzyme activity | inhibitor | – | 10 µM | inhibition | 4%
COCc1c(-c2cc3cc(C)cc(OC)c3s2)c2c(N)ncnn2c1CN1CCNC(=O)C1 | enzyme activity | inhibitor | – | 10 µM | inhibition | -1%
c1ccc(C(NCCNC(c2ccccc2)c2ccccc2)c2ccccc2)cc1 | enzyme activity | inhibitor | – | 10 µM | inhibition | 13%
O=C1CN(C(=O)CCn2ccnc2)CC(O)CN1CCc1ccccc1 (stereo not drawn) | enzyme activity | inhibitor | Ellman | 10 µM | inhibition | 21.6%
C=CCn1c2cc(OC(=O)CCN3CCN(Cc4ccccc4)CC3)ccc2c2ccnc(C)c21 | enzyme activity | inhibitor | Ellman | 1 µM | inhibition | 36.4%
Clc1ccc2c(C3CCN(CCc4c[nH]c5ccccc45)CC3)c[nH]c2c1 | enzyme activity | inhibitor | – | 10 µM | inhibition | 4%
CCOP(=O)(OCC)Oc1ccc([N+](=O)[O-])cc1 | enzyme activity | inhibitor | – | – | kinact/KI | 1510 M⁻¹ s⁻¹
Nc1ncc(-c2nc(N3CCOCC3)nc(N3CCOCC3)n2)c(C(F)F)n1 | enzyme activity | inhibitor | – | 10 µM | remaining activity | 98%
